Screens from PubChem.
SENP1 FRET inh – human SENP1 catalytic domain inhibitors, primary screen, biochemical, FRET, uHTS; inhibition, % at 10 µM; recombinant SENP1 catalytic domain, CyPet-SUMO1-YPet FRET cleavage; Sentrin-specific protease 1 (Homo sapiens), Q9P0U3; 360,000 tested, 0.21% active;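 active = inhibition at least 30% at 10 µM, raw YFP signal under a set limit, fluorescence ratio 0.5 to 1.5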;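 note: 0% = enzyme with DMSO and 100% = no enzyme wells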
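Controls: no-enzyme wells low, DMSO-plus-enzyme wells high control. Test system: human recombinant His6-tagged SENP1 catalytic domain enzyme. Reagent: SFCypet-SUMO1-SFYpet FRET protein substrate, 25 nM final. Doses: one dose per compound, 10 µM, 0.5% DMSO. Detection: FRET, CFP and YFP emission. Timing: 50 min reaction at room temperature.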
SENP6 inh – SENP6 protease inhibitors, primary screen, biochemical, luminescence, uHTS; Recombinant SENP6 catalytic domain, aminoluciferin luminescence; inhibition, % at 10 µM; AID 2599, 2010; Sentrin-specific protease 6 (Homo sapiens), Q9GZR1; 330,000 tested, 1.8% active;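 active = inhibition above about 50% at the single tested dose, limit read from the data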;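 note: plate controls were DMSO wells with enzyme for no effect and DMSO wells lacking enzyme for full effect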
SENP7 block – SENP7 protease inhibitors, primary screen, biochemical, luminescence, uHTS. 330,000 tested, 1.5% active. recombinant SENP7, Z-RLRGG-aminoluciferin luminescence, 40 min. inhibition, % at 5 µM;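 active = inhibition above about 50% at the single test dose, limit read from the data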;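 note: plate controls were DMSO with enzyme for no effect and no enzyme buffer wells for full effect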
Target sequence (Q9BQF6 706-1050 limits assumed): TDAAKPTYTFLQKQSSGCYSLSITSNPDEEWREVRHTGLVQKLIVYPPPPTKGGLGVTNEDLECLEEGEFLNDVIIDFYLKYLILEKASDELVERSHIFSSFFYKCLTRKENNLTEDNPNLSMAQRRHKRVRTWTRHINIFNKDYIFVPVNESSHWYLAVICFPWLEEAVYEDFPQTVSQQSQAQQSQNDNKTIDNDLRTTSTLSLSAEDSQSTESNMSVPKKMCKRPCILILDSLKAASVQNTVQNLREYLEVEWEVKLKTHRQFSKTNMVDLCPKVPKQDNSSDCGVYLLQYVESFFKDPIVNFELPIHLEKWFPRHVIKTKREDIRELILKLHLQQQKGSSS
SENP8 block-1 – human SENP8 protease inhibitors, primary screen, biochemical, fluorescence, Nedd8 protein substrate, uHTS | Sentrin-specific protease 8 (Homo sapiens), Q96LD8 | recombinant SENP8 | inhibition, % at 20 µM | 360,000 tested, 0.64% active | AID 602440, 2012; in the data active = inhibition mostly above about 40%, no sharp cut-off; inactive = mostly below about 27%
SENP8 block-2 – SENP8 protease inhibitors, primary screen, biochemical, luminescence | inhibition, % at 10 µM | purified SENP8, Z-RLRGG-aminoluciferin cleavage | 330,000 tested, 1.2% active; in the data active = inhibition above about 50%
SENP8 confirm – SENP8 protease inhibitors, retest, confirmation, biochemical, luminescence, single concentration | shares compounds with SENP7 block | Recombinant SENP8, Z-RLRGG-aminoluciferin luminescence, 60 min | inhibition, % at 12.5 µM | 6,200 tested, 40% active | AID 488912, 2010;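 active = mean inhibition across replicates above about 50%, limit read from the data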
SENP6 conf – SENP6 protease inhibitors, confirmation, biochemical, luminescence, single concentration; shares compounds with SENP7 block; recombinant SENP6, Z-RLRGG-aminoluciferin luminescence; inhibition, % at 12.5 µM; 6,200 tested, 58% active; AID 488915, 2010
SENP7 confirm – SENP7 protease inhibitors, retest, confirmation, biochemical, luminescence, single concentration | recombinant SENP7, Z-RLRGG-aminoluciferin luminescence, 40 min | inhibition, % at 12.5 µM | shares compounds with SENP7 block | 6,200 tested, 69% active | AID 488917, 2010
Casp3 SENP sel – caspase-3 protease inhibitors, confirmation, selectivity assay for SENP inhibitor project, biochemical, single concentration; shares compounds with SENP7 block; purified caspase-3, Z-DEVD-aminoluciferin luminescence, 60 min; inhibition, % at 12.5 µM; 6,200 tested, 60% active; AID 488918, 2010;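 active = mean inhibition above about 50%, limit read from the data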;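 note: plate controls were enzyme with DMSO for no effect and wells without caspase-3 for full effect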
Target sequence (P42574 28-227 limits assumed): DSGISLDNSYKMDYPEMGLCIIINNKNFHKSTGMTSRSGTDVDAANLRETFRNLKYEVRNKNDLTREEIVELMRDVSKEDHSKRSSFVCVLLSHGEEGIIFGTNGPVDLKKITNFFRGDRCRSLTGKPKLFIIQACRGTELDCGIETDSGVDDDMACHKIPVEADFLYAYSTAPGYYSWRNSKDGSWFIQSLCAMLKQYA
SENP luc ctr – luminescence interference (SENP counter-screen); shares compounds with SENP7 block; Pre-incubated SENP8/Z-RLRGG-aminoluciferin, luciferase luminescence interference; inhibition, % at 12.5 µM; 6,200 tested, 39% active; AID 488919;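 active = mean inhibition above about 50% when retested at one dose, limit read from the data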;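 note: plate controls were DMSO wells with completed reaction for no effect and substrate without enzyme for full effect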
Starred values were filed as active, the others as inactive; i = inactive; . = no result shown. Most compounds without a hit are left out; they make up all but 2.5% or so of the library.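 Rule for the calls, unless noted: active = mean inhibition above about 50% in the one-dose retest (limit read from the data); inactive = the rest.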

SMILES	SENP1 FRET inh	SENP6 inh	SENP7 block	SENP8 block-1	SENP8 block-2	SENP8 confirm	SENP6 conf	SENP7 confirm	Casp3 SENP sel	SENP luc ctr
CC(=O)c1sc(NC(=O)c2ccc(Cl)cc2)nc1C	-4	0	72*	-27	37	17	18	7	25	9
COc1ccc(OC)c(N/C(C)=C/C(=O)c2ccccc2)c1	0	7	2	26	-6	.	.	.	.	.
COc1cc(C(=O)O/N=C(\N)c2ccccn2)cc(OC)c1OC	2	-3	2	4	7	.	.	.	.	.
CC(/C=N/NC(=O)c1ccc(Br)cc1)=C\c1ccccc1	2	-51	-5	13	4	.	.	.	.	.
NS(=O)(=O)c1ccc(Nc2nc(-c3ccc(O)cc3O)cs2)cc1	-1	-2	7	4	4	.	.	.	.	.
COc1cc2nn(-c3ccccc3N)nc2cc1OC	-87	.	.	-494	.	.	.	.	.	.
Cc1ccc(-c2cc(-c3ccccc3)nc(N/N=C/c3cccnc3)n2)cc1	-6	-7	-6	-203	-9	.	.	.	.	.
O=C(COc1ccc2c(c1)CCC2)Nc1ccccn1	4	97*	99*	6	95*	97*	98*	101*	97*	96*
CCN(CC)c1ccc(N=Nc2nn(C)c(C)c2[N+](=O)[O-])cc1	4	78*	63*	38	54*	-17	-7	19	10	-2
COc1cccc(/C=C2\SC(=S)N(CCCC(=O)Nc3ccc(C(=O)O)cc3)C2=O)c1	2	84*	81*	9	84*	67*	76*	62*	58*	15
COc1ccc(C(=O)CCc2ccccc2)c(O)c1	2	18	5	1	5	.	.	.	.	.
O=C(Nc1ccccn1)c1ccc2ccccc2c1O	-52	63*	25	i	43	49	45	76*	63*	59*
CCOC(=O)N1CCC(N(CCN(C)C)C(=S)Nc2ccc(Oc3ccccc3)cc2)CC1	3	-45	1	18	-12	.	.	.	.	.
O=C(O)CCN1CCc2ccccc2C1c1ccncc1 (centres undefined)	1	-5	1	-28	-5	.	.	.	.	.
COc1cc2sc3cc(NCc4ccc5c(c4)OCO5)ccc3c(=O)c2cc1OC	-24	-25	70*	-494	44	-24	-14	-3	7	18
CN=CC1=C(O)c2ccccc2C1=O	0	1	-4	2	2	.	.	.	.	.
N#Cc1c(N)n(CCc2ccc(F)cc2)c2nc3ccccc3nc12	-30	62*	15	-413	24	-17	0	4	-1	-2
Clc1ccccc1N/N=C/c1ccc2c(c1)OCO2	-3	96*	74*	0	89*	98*	99*	102*	91*	89*
Nc1nc(-c2ccc3c(c2)OCCO3)cs1	1	31	3	9	-9	.	.	.	.	.
Clc1ccc(/C=N/Nc2ccccn2)cc1	1	13	69*	7	52*	4	54*	72*	51*	9
Cc1cc(=O)[nH]c(N/N=C/c2cccs2)n1	1	0	-6	7	-13	.	.	.	.	.
Cc1[nH]c2ccccc2c1C(=O)C(=O)NCCc1ccc(S(N)(=O)=O)cc1	1	-10	12	22	-2	.	.	.	.	.
O=c1c(C=NCc2cccnc2)c(C(F)(F)F)[nH]n1-c1nc2ccccc2s1	-2	97*	99*	4	97*	100*	101*	103*	99*	99*
CC(=O)NCCCc1nc2ccccc2n1Cc1ccccc1F	1	-14	55*	12	-7	9	8	-2	2	0
COc1cccc(NC(=O)Nc2nccc(C)n2)c1	3	58*	55*	1	31	30	32	71*	76*	34
SMILES	SENP1 FRET inh	SENP6 inh	SENP7 block	SENP8 block-1	SENP8 block-2	SENP8 confirm	SENP6 conf	SENP7 confirm	Casp3 SENP sel	SENP luc ctr
Cc1cc(Nc2ccc(C)c(C)c2)c2ccccc2n1	-1	-6	8	-40	-8	.	.	.	.	.
CCc1ccc(NC(=O)CC2C(=O)NCCN2C(=O)c2ccc(F)cc2)cc1 (centres undefined)	3	-12	-15	-2	-5	.	.	.	.	.
N/C(=N\OC(=O)c1ccc(Cl)cc1)c1ccc(Cl)cc1	3	9	54*	9	-13	9	7	13	6	-2
C/C(=N/OC(=O)c1ccc(C)cc1)c1cccs1	6	97*	100*	18	98*	98*	99*	102*	97*	97*
CN(C)S(=O)(=O)c1ccc(C(=O)Nc2ccn(C)n2)cc1	1	-17	3	-4	7	.	.	.	.	.
O=C(CCCN1C(=O)/C(=C/c2ccccc2Cl)SC1=S)Nc1cccnc1	3	36	51*	18	47	0	48	14	24	6
CC(/C=N\NC(=O)c1cc(C)oc1C)=C\c1ccccc1	-1	-14	82*	14	72*	14	19	24	25	7
COC(=O)/C=c1\sc2ncnn2c1=O	-1	85*	6	16	7	6	1	-4	-3	-2
Nc1nnn(CC(=O)N/N=C/c2ccc(Cl)cc2Cl)n1	-2	12	0	17	0	.	.	.	.	.
